# ChEMBL document CHEMBL5352504, “PINK1-Dependent Mitophagy Inhibits Elevated Ubiquitin Phosphorylation Caused by Mitochondrial Damage” (J Med Chem, 2023)
# Activity calls are given as the source filed them. The rule behind the calls is not given here.
# Columns and labels:
# [1] = target: Serine/threonine-protein kinase PINK1, mitochondrial (Homo sapiens) (UniProt Q9BXM7); assay: Activation of PINK1 in human HeLa cells transfected with Parkin assessed as prevention of OPA1 cleavage at 50 uM incubated for 1 hr by Western blot analysis; format: cell-based
# Chain of Serine/threonine-protein kinase PINK1, mitochondrial (Homo sapiens) (Q9BXM7 whole entry): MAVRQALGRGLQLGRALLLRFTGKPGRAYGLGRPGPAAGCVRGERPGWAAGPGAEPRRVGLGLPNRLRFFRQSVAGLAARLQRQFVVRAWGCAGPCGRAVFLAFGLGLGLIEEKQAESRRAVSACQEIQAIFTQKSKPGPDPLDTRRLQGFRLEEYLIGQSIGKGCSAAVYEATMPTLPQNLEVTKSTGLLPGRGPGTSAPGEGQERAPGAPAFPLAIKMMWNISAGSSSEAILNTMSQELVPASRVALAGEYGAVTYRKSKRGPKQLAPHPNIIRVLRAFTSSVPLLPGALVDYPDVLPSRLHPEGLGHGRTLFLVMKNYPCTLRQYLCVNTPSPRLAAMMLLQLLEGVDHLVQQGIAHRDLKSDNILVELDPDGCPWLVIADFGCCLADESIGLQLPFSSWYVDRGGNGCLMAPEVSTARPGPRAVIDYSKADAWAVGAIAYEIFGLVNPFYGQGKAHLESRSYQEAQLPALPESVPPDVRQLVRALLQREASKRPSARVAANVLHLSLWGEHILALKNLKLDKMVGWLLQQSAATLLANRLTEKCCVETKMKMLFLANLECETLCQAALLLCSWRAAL
# In short: (§1)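 HeLa cells transfected with Parkin were exposed to 50 μM compound for 1 h, with 10 μM CCCP for 3 h as a control. Cells were then lysed and immunoblotted for pSer65 Parkin, total Parkin, OPA1 and GAPDH (loading control). Untreated transfected and untransfected cells were included. Blots are representative of three repeat experiments.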
# [2] = target: Serine/threonine-protein kinase PINK1, mitochondrial (Homo sapiens) (UniProt Q9BXM7); assay: Activation of PINK1 in human HeLa cells transfected with Parkin assessed as increase in Parkin phosphorylation at serine 65 at 50 uM incubated for 1 hr by Western blot analysis; format: cell-based; in short: as §1
# HeLa [3] = assay: Induction of mitophagy in human HeLa cells transfected with YFP-Parkin assessed as effect on Parkin localization at 50 uM incubated for 24 hrs by Hoechst 33258 staining based immunofluorescence analysis; format: functional, cell-based
# In short: (§2)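 YFP-Parkin-transfected HeLa cells were left untreated or exposed to 50 μM compound alone for 24 h. Cells were PFA-fixed, Triton-permeabilised and immunostained for pSer65-Ub and TOM20 with Hoechst. Confocal imaging assessed mitochondrial fragmentation, YFP-Parkin localisation and ubiquitin phosphorylation.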
# HeLa [4] = assay: Induction of mitophagy in human HeLa cells transfected with YFP-Parkin assessed as parkin localization in mitochondria at 50 uM preincubated for 24 hrs followed by CCCP stimulation and measured after 1 hr hr by Hoechst 33258 staining based immunofluorescence analysis; format: functional, cell-based
# In short: (§3)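 YFP-Parkin HeLa cells were pretreated with 50 μM compound for 24 h, then given 10 μM CCCP or niclosamide for 1 h. Cells were fixed in chilled 4% PFA, permeabilised with 0.1% Triton, blocked in BSA, then immunostained overnight at 4 °C for pSer65-Ub and TOM20 with Hoechst. YFP-Parkin was imaged by confocal microscopy (40× oil). pUb mitochondrial localisation was quantified from images.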
# HeLa [5] = assay: Inhibition of CCCP-induced ubiquitin phosphorylation at serine 65 residue in human HeLa cells transfected with YFP-Parkin at 50 uM preincubated for 24 hrs followed by CCCP stimulation and measured after 1 hr hr by Hoechst 33258 staining based immunofluorescence analysis; format: cell-based; details: time 25.0 hrs; in short: as §3
# HeLa [6] = assay: Induction of mitophagy in human HeLa cells transfected with YFP-Parkin assessed as effect on mitochondrial fragmentation at 50 uM incubated for 24 hrs by Hoechst 33258 staining based immunofluorescence analysis; format: functional, cell-based; in short: as §2
# [7] = target: Serine/threonine-protein kinase PINK1, mitochondrial (Mus musculus) (UniProt Q99MQ3); assay: Activation of mouse PINK1 in mouse astrocytes assessed increase in ubiquitin serine 65 phosphorylation at 50 uM incubated for 24 hrs by ELISA analysis; format: cell-based; details: Astrocyte, filed as activator
# Chain of Serine/threonine-protein kinase PINK1, mitochondrial (Mus musculus) (Q99MQ3 whole entry): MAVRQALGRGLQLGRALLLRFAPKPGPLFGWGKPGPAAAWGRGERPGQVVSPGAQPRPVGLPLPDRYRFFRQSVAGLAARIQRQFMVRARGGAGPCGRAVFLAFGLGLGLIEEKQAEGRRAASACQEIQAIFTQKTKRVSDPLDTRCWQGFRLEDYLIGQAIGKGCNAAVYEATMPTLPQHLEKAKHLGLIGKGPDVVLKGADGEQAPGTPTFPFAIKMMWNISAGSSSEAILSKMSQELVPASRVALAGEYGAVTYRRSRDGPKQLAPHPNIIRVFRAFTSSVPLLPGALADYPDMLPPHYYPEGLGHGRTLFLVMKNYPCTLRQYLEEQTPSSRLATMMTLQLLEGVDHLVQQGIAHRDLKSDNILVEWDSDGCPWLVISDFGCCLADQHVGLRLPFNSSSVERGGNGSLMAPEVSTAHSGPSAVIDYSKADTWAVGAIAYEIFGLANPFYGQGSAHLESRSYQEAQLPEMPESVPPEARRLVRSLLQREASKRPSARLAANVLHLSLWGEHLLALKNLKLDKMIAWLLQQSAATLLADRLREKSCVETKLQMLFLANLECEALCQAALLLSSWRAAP
# In short: (§4)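 Primary cortical astrocytes came from postnatal day 3 C57BL/6J pups and were used at 70–90% confluence (7–10 days in vitro). Lysates (HEPES/NP-40 lysis, pellet resuspended in RIPA) went to pS65-Ub ELISA. Signal was normalised per μg protein (BCA); mean ± SEM, n = 8.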
# HeLa [8] = assay: Induction of mitophagy in YFP-Parkin-transfected human HeLa cells assessed as effect on ubiquitin phosphorylation at 50 uM incubated for 24 hrs by Hoechst 33258 staining based immunofluorescence analysis; format: functional, cell-based; in short: as §2
# [9] = target: Serine/threonine-protein kinase PINK1, mitochondrial (Mus musculus) (UniProt Q99MQ3); assay: Activation of mouse PINK1 in mouse astrocytes assessed ubiquitin serine 65 phosphorylation at 50 uM preincubated for 24 hrs followed by valinomycin treatment for 5 hrs by ELISA; format: cell-based; details: Astrocyte, time 29.0 hrs; in short: as §4
# [10] = target: T1, Serine/threonine-protein kinase Pink1, mitochondrial (Tribolium castaneum) (UniProt D6WMX4); assay: Inhibition of recombinant Tribolium castaneum PINK1 using human Parkin as substrate assessed as substrate phosphorylation upto 100 uM
# T1 sequence (whole entry): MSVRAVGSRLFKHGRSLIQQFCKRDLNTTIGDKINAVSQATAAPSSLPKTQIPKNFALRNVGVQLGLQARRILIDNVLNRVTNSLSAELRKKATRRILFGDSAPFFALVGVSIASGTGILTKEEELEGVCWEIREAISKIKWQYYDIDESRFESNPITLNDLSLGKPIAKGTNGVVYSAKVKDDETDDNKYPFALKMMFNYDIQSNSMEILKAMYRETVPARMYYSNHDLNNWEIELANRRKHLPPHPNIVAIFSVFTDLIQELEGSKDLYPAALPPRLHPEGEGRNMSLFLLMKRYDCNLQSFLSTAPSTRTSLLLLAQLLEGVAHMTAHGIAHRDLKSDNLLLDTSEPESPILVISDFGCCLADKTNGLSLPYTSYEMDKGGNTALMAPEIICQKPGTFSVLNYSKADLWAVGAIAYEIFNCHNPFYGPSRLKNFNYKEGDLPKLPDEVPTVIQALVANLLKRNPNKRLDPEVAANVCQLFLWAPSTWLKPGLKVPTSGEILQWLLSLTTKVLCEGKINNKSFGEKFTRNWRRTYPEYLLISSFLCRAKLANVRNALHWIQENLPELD
# [11] = target: T1, Serine/threonine-protein kinase Pink1, mitochondrial (Tribolium castaneum); assay: Inhibition of recombinant Tribolium castaneum PINK1 using human ubiquitin as substrate assessed as substrate phosphorylation upto 100 uM
# HeLa [12] = assay: Induction of mitochondrial membrane depolarization in human HeLa cells overexpressing Parkin assessed as OPA1 cleavage at 10 uM and measured after 3 hrs by Western blot analysis; format: functional, cell-based
# In short: (§5)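 Parkin-transfected HeLa (DMEM, 10% FBS, 37 °C, 5% CO2) treated 3 h with 10 μM agent (CCCP control arm), with or without 24 h pre-treatment at 50 μM. Lysed in Tris pH 7.5 buffer with phosphatase/protease inhibitors, protein by Bradford, boiled in SDS buffer, immunoblotted for pUb Ser65, OPA1 (cleavage as depolarization read-out) and GAPDH loading control.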
# [13] = target: Serine/threonine-protein kinase PINK1, mitochondrial (Homo sapiens) (UniProt Q9BXM7); assay: Activation of human PINK1 in human HeLa cells overexpressing Parkin assessed as phosphorylation of ubiquitin at serine 65 at 10 uM and measured after 3 hr by Western blot analysis; format: cell-based; details: filed as activator; in short: as §5
Activity [1],Activity ([2]; filed as activator),Activity [2],SMILES,other results
inactive,Active,–,CC(C)Nc1ncnc2c1ncn2[C@@H]1O[C@H](CO)[C@@H](O)[C@H]1O,–
inactive,Active,–,CNc1ncnc2c1ncn2[C@@H]1O[C@H](CO)[C@@H](O)[C@H]1O,Activity (HeLa [3]): inactive; Activity (HeLa [4]): inactive; inhibition (HeLa [5]): inactive; Activity (HeLa [6]): inactive; Activity [7]: Active; Activity (HeLa [8]): inactive; Activity [9]: inactive
inactive,–,inactive,CC(C)(C)CNc1ncnc2c1ncn2[C@@H]1O[C@H](CO)[C@@H](O)[C@H]1O,–
–,–,inactive,CC(C)Nc1ncnc2[nH]cnc12,–
inactive,Active,–,OC[C@H]1O[C@@H](n2cnc3c(NCCc4ccc(O)cc4)ncnc32)[C@H](O)[C@@H]1O,–
–,–,–,O=P(O)(O)OP(=O)(O)OP(=O)(O)OC[C@H]1O[C@@H](n2cnc3c(NCc4ccccc4)ncnc32)[C@H](O)[C@@H]1O,inhibition [10]: inactive; inhibition [11]: inactive
–,–,–,O=C(Nc1ccc([N+](=O)[O-])cc1Cl)c1cc(Cl)ccc1O,Activity (HeLa [12]): Active; Activity [13]: Active
–,–,inactive,CC(C)(C)CNc1ncnc2[nH]cnc12,–
–,–,inactive,Oc1ccc(CCNc2ncnc3[nH]cnc23)cc1,–
